ChEMBL document CHEMBL1828498, “Identification and characterization of a novel integrin-linked kinase inhibitor” (J Med Chem, 2011)
The source made the active and inactive calls. The rule behind the calls is not given here.

What was measured:
[1] = test system: SK-BR-3; assay: Reduction in YB-1 mRNA expression in human SKBR3 cells expressing constitutively active ILK after 24 hrs by RT-PCR analysis; assay type: functional, cell-based
How it was run: (§1)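 PC-3, PC-3/CA-ILK, SKBR3 and SKBR3/CA-ILK cells treated 24 h in 5% FBS medium; total RNA from 1 × 10^6 cells by Trizol, 1 μg reverse-transcribed, then PCR with gene-specific primers and β-actin reference.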

[2] = test system: PC-3; assay: Reduction in YB-1 concentration in human PC3 cells after 24 hrs by Western blot analysis; assay type: functional, cell-based
How it was run: (§2)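 PC-3 versus stable PC-3/CA-ILK, or SKBR3 versus transient SKBR3/CA-ILK (electroporation, used 48 h after), treated 24 h in 5% FBS medium; immunoblotting with ECL; representative of three experiments.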

[3] = test system: PC-3; assay: Reduction in HER2 concentration in human PC3 cells expressing constitutively active ILK after 24 hrs by Western blot analysis; assay type: functional, cell-based; how it was run: as §2
[4] = test system: PC-3; assay: Induction of apoptosis in human PC3 cells assessed as late apoptotic cells at 1 uM by annexin V/PI staining (reference value: 9.8%); assay type: functional
[5] = molecular target: Hepatocyte growth factor receptor (Homo sapiens) (UniProt P08581); assay: Inhibition of Met at 5 uM assessed as remaining activity
Chain of Hepatocyte growth factor receptor (Homo sapiens) (P08581 whole entry): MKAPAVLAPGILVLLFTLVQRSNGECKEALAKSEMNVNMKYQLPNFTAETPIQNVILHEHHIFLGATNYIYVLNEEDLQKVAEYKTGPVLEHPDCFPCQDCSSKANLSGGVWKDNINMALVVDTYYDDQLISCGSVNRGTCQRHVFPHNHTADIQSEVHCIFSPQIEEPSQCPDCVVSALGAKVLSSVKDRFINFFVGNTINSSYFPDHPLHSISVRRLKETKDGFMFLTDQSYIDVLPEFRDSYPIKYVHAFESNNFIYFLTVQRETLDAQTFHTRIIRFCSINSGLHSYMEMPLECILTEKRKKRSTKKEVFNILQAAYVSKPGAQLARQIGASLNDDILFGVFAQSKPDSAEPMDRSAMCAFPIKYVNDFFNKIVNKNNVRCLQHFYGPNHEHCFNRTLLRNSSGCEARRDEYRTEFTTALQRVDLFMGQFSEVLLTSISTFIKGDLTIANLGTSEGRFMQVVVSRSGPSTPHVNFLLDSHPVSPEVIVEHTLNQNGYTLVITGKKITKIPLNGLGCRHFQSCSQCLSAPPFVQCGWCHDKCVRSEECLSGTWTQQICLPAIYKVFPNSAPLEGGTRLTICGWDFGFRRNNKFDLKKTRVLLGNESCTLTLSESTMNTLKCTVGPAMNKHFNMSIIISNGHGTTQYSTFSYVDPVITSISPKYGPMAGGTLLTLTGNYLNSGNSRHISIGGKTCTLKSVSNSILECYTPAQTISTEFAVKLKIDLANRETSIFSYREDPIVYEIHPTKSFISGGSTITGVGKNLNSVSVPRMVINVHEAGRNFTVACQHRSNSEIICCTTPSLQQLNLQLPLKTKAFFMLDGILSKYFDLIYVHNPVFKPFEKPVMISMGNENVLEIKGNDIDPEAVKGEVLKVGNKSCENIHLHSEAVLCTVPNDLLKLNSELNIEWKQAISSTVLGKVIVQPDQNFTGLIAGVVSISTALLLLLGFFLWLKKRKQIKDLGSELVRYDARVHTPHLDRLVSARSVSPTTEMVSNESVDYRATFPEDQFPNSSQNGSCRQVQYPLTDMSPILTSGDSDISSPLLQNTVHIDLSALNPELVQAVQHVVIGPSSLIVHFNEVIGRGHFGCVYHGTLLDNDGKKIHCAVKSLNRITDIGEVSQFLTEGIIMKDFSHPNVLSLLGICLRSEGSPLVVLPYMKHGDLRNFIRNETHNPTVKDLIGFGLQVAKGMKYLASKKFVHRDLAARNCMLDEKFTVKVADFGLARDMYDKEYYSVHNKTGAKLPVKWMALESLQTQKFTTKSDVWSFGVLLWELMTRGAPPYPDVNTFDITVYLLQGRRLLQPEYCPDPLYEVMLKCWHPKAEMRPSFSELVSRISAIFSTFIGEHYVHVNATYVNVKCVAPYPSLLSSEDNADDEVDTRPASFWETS
How it was run: (§3)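 Panel of 20 recombinant kinases, profiled by a commercial vendor.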

[6] = test system: MDA-MB-468; assay: Antiproliferative activity against human MDA-MB-468 cells assessed as suppression of cell viability by MTT assay; assay type: functional, cell-based
How it was run: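 Cancer lines seeded 5000/well and nonmalignant PrEC/MEC 8000/well in 10% FBS, 24 h before treatment. Compound exposure 24 h in 5% FBS medium, 0.1% final DMSO. MTT (0.25 mg/mL) for 1 h at 37°C, dye solubilized in DMSO, absorbance read at 570 nm. Mean ± SD, n = 6.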

[7] = test system: PC-3; assay: Reduction in YB-1 mRNA expression in human PC3 cells expressing constitutively active ILK after 24 hrs by RT-PCR analysis; assay type: functional, cell-based; how it was run: as §1
[8] = molecular target: Tyrosine-protein kinase ZAP-70 (Homo sapiens) (UniProt P43403); assay: Inhibition of ZAP70 at 5 uM assessed as remaining activity
Chain of Tyrosine-protein kinase ZAP-70 (Homo sapiens) (P43403 whole entry): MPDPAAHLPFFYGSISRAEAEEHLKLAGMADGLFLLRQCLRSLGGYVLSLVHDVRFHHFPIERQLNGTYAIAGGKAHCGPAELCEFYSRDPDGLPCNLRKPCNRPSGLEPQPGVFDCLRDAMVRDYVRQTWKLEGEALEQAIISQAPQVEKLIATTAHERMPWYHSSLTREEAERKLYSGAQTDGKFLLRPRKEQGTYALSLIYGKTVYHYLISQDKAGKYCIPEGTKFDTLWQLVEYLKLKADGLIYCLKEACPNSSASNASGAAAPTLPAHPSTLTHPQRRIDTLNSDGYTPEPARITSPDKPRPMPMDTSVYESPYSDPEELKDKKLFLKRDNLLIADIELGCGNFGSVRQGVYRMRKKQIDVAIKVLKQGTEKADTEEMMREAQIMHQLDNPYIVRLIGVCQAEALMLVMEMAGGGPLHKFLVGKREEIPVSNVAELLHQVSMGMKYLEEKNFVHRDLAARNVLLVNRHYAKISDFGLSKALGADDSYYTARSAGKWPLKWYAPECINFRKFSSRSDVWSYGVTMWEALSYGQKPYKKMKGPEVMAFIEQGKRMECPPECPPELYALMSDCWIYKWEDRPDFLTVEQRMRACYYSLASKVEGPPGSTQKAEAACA

[9] = test system: SK-BR-3; assay: Reduction in EGFR concentration in human SKBR3 cells after 24 hrs by Western blot analysis; assay type: functional, cell-based; how it was run: as §2
[10] = test system: 3-phosphoinositide dependent protein kinase-2, PDK2; assay: Inhibition of PDK2 in human PC3 cells assessed as Akt Ser-473 dephosphorylation by Western blot analysis; assay type: functional, cell-based; details: PC-3
How it was run: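 Cells exposed 24 h in 5% FBS medium, final DMSO 0.1%; lysed in 1% SDS/10 mM EDTA/50 mM Tris pH 8.1, equal protein on SDS-PAGE, nitrocellulose, primary antibody 1:1000 at 4°C for 2 h, HRP secondary 1:5000, ECL detection; blots representative of three independent experiments.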

[11] = test system: SK-BR-3; assay: Reduction in EGFR concentration in human SKBR3 cells expressing constitutively active ILK after 24 hrs by Western blot analysis; assay type: functional, cell-based; how it was run: as §2
[12] = molecular target: T1, Scaffold protein ILK (Homo sapiens) (UniProt Q13418); assay: Inhibition of ILK in human PC3 cells expressing constitutively active ILK assessed as decrease in phosphorylated ERK1/2 concentration by Western blot analysis; assay type: cell-based; details: PC-3
T1 sequence (whole entry): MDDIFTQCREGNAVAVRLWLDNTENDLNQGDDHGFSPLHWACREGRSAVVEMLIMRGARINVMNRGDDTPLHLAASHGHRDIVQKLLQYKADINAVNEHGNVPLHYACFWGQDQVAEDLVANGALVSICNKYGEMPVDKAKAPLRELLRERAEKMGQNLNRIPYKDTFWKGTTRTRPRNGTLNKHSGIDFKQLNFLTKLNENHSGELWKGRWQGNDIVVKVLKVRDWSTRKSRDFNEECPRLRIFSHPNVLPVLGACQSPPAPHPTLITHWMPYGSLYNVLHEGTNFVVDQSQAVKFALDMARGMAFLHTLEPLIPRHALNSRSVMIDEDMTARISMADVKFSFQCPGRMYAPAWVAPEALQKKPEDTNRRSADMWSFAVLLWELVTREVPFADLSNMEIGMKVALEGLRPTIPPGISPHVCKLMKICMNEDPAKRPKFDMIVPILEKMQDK
How it was run: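 Stable PC-3 clones expressing GFP-CA-ILK (G418 250 μg/mL selection, GFP sorting) treated 24 h in 5% FBS medium. Phospho-ERK1/2 and phospho-p38 detected by immunoblot with ECL. Representative of three experiments.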

[13] = molecular target: Cyclin-dependent kinase 5/CDK5 activator 1 (Homo sapiens) (UniProt Q00535+Q15078); assay: Inhibition of CDK5/p25 at 5 uM assessed as remaining activity; assay type: protein-complex assay; how it was run: as §3
Chain of Cyclin-dependent kinase 5/CDK5 activator 1 (Homo sapiens) (Q00535 whole entry): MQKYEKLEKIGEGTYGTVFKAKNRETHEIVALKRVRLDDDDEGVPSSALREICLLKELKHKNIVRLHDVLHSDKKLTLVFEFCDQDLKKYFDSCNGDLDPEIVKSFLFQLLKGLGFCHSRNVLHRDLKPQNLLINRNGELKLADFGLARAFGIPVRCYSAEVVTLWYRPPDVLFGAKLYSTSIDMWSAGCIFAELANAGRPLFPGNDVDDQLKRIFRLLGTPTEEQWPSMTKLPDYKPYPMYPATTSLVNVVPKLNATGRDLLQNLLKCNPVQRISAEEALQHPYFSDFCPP
Chain of Cyclin-dependent kinase 5/CDK5 activator 1 (Homo sapiens) (Q15078 99-307 partner limits assumed): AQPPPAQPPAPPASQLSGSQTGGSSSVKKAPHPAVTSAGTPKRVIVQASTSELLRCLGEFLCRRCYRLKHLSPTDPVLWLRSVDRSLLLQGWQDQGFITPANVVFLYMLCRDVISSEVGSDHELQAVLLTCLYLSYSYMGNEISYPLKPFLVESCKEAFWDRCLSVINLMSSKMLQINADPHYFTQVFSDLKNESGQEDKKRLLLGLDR

[14] = molecular target: T1, Scaffold protein ILK (Homo sapiens); assay: Inhibition of ILK in human PC3 cells assessed as decrease in phosphorylated p38 concentration by Western blot analysis; assay type: cell-based; details: PC-3
How it was run: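 PC-3 cells exposed to graded concentrations for 24 h in 5% FBS medium. Immunoblotting for phospho-Tyr397-FAK, ERK1/2, p38 and JNK. Lysis in 1% SDS buffer, primary antibody 1:1000 at 4°C for 2 h, ECL. Three independent experiments.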

[15] = molecular target: Proto-oncogene tyrosine-protein kinase Src (Homo sapiens) (UniProt P12931); assay: Inhibition of cSRC at 5 uM assessed as remaining activity
Chain of Proto-oncogene tyrosine-protein kinase Src (Homo sapiens) (P12931 2-536 limits assumed): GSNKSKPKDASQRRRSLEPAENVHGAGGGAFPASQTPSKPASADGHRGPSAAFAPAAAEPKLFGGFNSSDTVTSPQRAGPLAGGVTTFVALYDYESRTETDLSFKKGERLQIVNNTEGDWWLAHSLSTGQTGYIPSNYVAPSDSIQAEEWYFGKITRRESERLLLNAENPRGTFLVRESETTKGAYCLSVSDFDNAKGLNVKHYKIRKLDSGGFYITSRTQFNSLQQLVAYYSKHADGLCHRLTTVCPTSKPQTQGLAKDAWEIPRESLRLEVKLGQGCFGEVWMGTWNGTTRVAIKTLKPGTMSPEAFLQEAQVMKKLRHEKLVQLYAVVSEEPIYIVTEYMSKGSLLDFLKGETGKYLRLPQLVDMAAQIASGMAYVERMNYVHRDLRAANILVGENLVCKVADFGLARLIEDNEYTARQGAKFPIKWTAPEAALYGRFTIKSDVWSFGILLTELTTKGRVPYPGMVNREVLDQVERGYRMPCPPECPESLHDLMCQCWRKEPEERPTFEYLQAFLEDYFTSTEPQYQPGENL

[16] = test system: PC-3; assay: Suppression of tumor growth in human PC3 cells xenografted in nude mouse at 50 mg/kg/day, po administered for 35 days relative to control; assay type: functional
How it was run: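 Male NCr athymic nude mice, s.c. 0.5 × 10^6 PC-3 cells in 50% Matrigel; established tumors randomized (n=6) to daily oral gavage in 0.5% methylcellulose/0.1% Tween 80 in water, 10 μL/g, 35 days; weekly caliper volume = width² × length × 0.52; mean ± SEM, ANOVA or t-test.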

[17] = test system: PC-3; assay: Induction of apoptosis in human PC3 cells assessed as late apoptotic cells at 4 uM by annexin V/PI staining (reference value: 9.8%); assay type: functional
[18] = molecular target: Serine/threonine-protein kinase mTOR (Homo sapiens) (UniProt P42345); assay: Inhibition of mTOR at 5 uM assessed as remaining activity
[19] = test system: Mus musculus; assay: Decrease in phosphorylation of GSK3-beta in human PC3 cells xenografted nude mouse tumor lysate at 25 mg/kg, po administered for 35 days by Western blot analysis; assay type: functional, organism-based; design: dose 25 mg/kg; details: Neoplasm, PC-3
How it was run: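 Male NCr athymic nude mice, 5–7 weeks, with s.c. PC-3 xenografts (0.5 × 10^6 cells in 50% Matrigel), dosed by oral gavage once daily for 35 days. Vehicle 0.5% methylcellulose, 0.1% Tween 80 in water, 10 μL/g. Tumors snap-frozen at sacrifice; three tumors per group immunoblotted.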

[20] = molecular target: Tyrosine-protein kinase JAK2 (Homo sapiens) (UniProt O60674); assay: Inhibition of Jak2 at 5 uM assessed as remaining activity; how it was run: as §3
Chain of Tyrosine-protein kinase JAK2 (Homo sapiens) (O60674 whole entry): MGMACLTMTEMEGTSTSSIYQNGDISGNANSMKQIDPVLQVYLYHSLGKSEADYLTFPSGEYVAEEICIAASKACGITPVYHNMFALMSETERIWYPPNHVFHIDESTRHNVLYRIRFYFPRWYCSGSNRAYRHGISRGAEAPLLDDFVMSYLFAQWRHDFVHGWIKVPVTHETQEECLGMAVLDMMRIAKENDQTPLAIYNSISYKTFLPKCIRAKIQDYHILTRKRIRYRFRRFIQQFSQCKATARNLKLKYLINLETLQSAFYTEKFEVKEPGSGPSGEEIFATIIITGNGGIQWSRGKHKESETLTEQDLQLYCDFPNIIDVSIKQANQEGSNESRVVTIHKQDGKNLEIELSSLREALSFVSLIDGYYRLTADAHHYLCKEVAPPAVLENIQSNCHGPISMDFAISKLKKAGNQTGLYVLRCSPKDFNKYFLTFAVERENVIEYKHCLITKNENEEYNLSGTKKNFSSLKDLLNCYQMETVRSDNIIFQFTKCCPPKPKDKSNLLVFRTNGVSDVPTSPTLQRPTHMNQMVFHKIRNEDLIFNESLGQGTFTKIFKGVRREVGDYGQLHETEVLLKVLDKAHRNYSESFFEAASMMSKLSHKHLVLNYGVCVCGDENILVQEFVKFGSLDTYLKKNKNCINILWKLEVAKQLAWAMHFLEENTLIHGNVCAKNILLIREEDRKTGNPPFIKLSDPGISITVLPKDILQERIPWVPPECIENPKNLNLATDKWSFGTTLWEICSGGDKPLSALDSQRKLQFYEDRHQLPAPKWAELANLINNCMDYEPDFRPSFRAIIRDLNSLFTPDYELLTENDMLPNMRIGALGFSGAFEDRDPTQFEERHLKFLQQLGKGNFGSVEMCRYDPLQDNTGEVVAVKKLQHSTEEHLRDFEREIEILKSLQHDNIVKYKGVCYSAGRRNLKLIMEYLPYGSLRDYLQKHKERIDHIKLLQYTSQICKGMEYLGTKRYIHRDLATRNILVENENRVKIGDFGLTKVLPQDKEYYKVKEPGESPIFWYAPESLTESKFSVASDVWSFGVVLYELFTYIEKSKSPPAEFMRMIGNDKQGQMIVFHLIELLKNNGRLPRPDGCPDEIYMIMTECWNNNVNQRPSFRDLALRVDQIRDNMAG

[21] = test system: PC-3; assay: Cytotoxicity against human PC3 cells expressing Atg5 siRNA assessed as cell viability by MTT assay; assay type: functional, cell-based
How it was run: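 PC-3 cells electroporated with Atg5 siRNA (or control siRNA) and used 48 h after transfection. Treated 24 h in 5% FBS medium, 0.1% DMSO. Viability by MTT, 1 h at 37°C, absorbance 570 nm. Mean ± SD, n = 6.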

Activity [5]: 110%
IC50 [6]: 1.5 µM
Activity [8]: 104%
inhibition [12]: inactive
Activity [13]: 98%
inhibition [14]: Dose-dependent effect
Activity [15]: 91%
Activity [18]: 122%
Activity [20]: 114%
SMILES: CNC(=O)CCc1cc(-c2ccc(-c3ccc(C(F)(F)F)cc3)cc2)n(-c2ccc(N3CCNCC3)cc2)n1
Activity [1]: inactive
Activity [2]: Dose-dependent effect
Activity [3]: inactive
Activity [4]: 10.1%
Activity [7]: inactive
Activity [9]: Dose-dependent effect
inhibition [10]: Dose-dependent effect
Activity [11]: inactive
Activity [16]: 62%
Activity [17]: 19.1%
Activity [19]: Active
Activity [21]: inactive
